PubChem BioAssay
Calls of active or inactive are those of the source.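 How the source made its calls, unless noted: active means viability at or under a set limit in both replicates, limit being median viability minus 3 SD (cut at about 48% in these data, passing the limit was not always enough); inconclusive means at or under the limit in just one replicate; inactive means at or above the limit in both replicates.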

Legend:
[1] = reduced viability of SK-BR-3 breast cancer cells – cell-based, 24 h, human, pilot screen (AID 572;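 active means viability at or below 10% of carrier control in both of two separate runs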;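 further: compound exposure lasted between 18 and 24 h rather than exactly 24 h; 100% = carrier-treated control wells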); details: SK-BR-3 viability, CellTiter-Glo luminescence, at 10 µM, stronger effect = lower value
[2] = HUVEC growth inhibition – cell-based, human, primary screen (AID 575;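 active means viability at or below 30% in both replicate assays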;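 further: 100% = median of untreated cell wells with 0.1% DMSO on each plate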); details: HUVEC proliferation, CellTiter-Glo luminescence, 72 h; at 10 µM; stronger effect = lower value
In short: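 material = primary HUVEC, no more than 12 passages | input = 1250 cells per well | controls = vehicle and MePR control wells | measured by = CTG luminescence | times = 72 h compound incubation | format = collagen-coated 384-well format | read-out = % viability vs DMSO wells | doses = single 10 µM dose, 0.1% DMSO, from 5x medium stock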

[3] = H69AR cell proliferation blockers – human, duplicate replicates, primary screen (AID 580); details: H69AR lung tumor cells viability, ATP luminescence, 72 h; at 10 µM; stronger effect = lower value;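 further: 100% = mean luminescence of untreated wells and 0% = no signal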
[4] = MRP1 drug-resistance reversers in H69AR cells – cell-based, doxorubicin co-treatment, pilot screen (AID 601;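 active means viability loss from added drug above about 55%, and viability with drug at most 40%, in both replicates, limit read from the data, passing the limit was not always enough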); details: CellTiter-Glo, 72 h, at 10 µM; for differential viability (reversal): stronger effect = higher value
[5] = yeast transport mutant growth inhibition pilot in 384-well plates, post-Golgi transport modulator project (AID 636; in the data active means inhibition above about 31%); details: absorbance 615 nm, about 18 h, stronger effect = higher value
[6] = growth suppression of yeast trafficking mutant, preliminary HTS, modulators of trafficking downstream of Golgi apparatus project, 1536-format plate, OD 615 nm (AID 637; in the data active means inhibition above about 30%); details: yeast transport mutant growth, absorbance 615 nm, 18 h; stronger effect = higher value
[7] = H69AR cells + 2 uM doxorubicin, measured here: viability with 2 uM doxorubicin, stronger effect = lower value
[8] = H69AR cells, compound alone cytotoxicity

Compound | viability [1] | viability [2] | viability [3] | differential viability (reversal) ([4]; H69AR cells + 2 uM doxorubicin) | viability [4, 7] | viability [4, 8] | inhibition [5] | inhibition [6]
Cc1csc(NC(=O)c2cccs2)n1 | 119% (inactive) | 93.9% (inactive) | 89.7% (inactive) | 3.83% (inactive) | 85.8% | 89.7% | -1.43% (inactive) | 1.48% (inactive)
O=C(NCc1ccccc1)c1cc(-c2ccco2)on1 | 111% (inactive) | 100% (inactive) | 94% (inactive) | 16.6% (inactive) | 77.3% | 94% | -0.13% (inactive) | 4.59% (inactive)
Cc1cc(C(=O)Nc2c(F)cc(F)cc2Br)no1 | 99% (inactive) | 91.9% (inactive) | 98.2% (inactive) | -0.16% (inactive) | 98.4% | 98.2% | -6.16% (inactive) | 4.03% (inactive)
CCN(CCCNC(=O)COc1cc(=O)n(CC)c2ccccc12)c1ccccc1 | 86% (inactive) | 56.9% (inactive) | 74.7% (inactive) | 5.79% (inactive) | 68.9% | 74.7% | -5.32% (inactive) | -4.75% (inactive)
CS(=O)(=O)N(CC(=O)N1CCc2ccccc2C1)c1ccc2c(c1)OCO2 | 129% (inactive) | 102% (inactive) | 102% (inactive) | 14.2% (inactive) | 87.8% | 102% | -1.04% (inactive) | 2.13% (inactive)
COCCNC(=O)CN1CCC(NC(=O)Nc2ccc(C(F)(F)F)cc2)CC1 | 92% (inactive) | 96.5% (inactive) | 102% (inactive) | 8.66% (inactive) | 93.5% | 102% | -5.54% (inactive) | 0.55% (inactive)
COc1cccc(/C=N/n2c(-c3ccco3)nc3ccccc3c2=O)c1 | 71% (inactive) | 105% (inactive) | 73.2% (inactive) | -12.3% (inactive) | 85.4% | 73.2% | -6.76% (inactive) | 2.36% (inactive)
O=C(CCn1c(=O)sc2ccccc21)NCc1ccc2c(c1)OCO2 | 75% (inactive) | 111% (inactive) | 99.9% (inactive) | 8.43% (inactive) | 91.5% | 99.9% | -0.81% (inactive) | -2.91% (inactive)
Cc1ccc(Cn2c(SCC(N)=O)nc3c2c(=O)n(C)c(=O)n3C)cc1 | 106% (inactive) | 86.9% (inactive) | 86.4% (inactive) | 3.46% (inactive) | 82.9% | 86.4% | -2.4% (inactive) | -6.55% (inactive)
CC1CCCN(S(=O)(=O)c2ccc(C(=O)Nc3nnc(-c4ccccc4Cl)o3)cc2)C1 (centres undefined) | 87% (inactive) | 11.1% (active) | 18.9% (active) | -19% (inactive) | 37.9% | 18.9% | 11.6% (inactive) | 6.56% (inactive)
O=C(c1csc2ccccc12)N1CCCCCC1 | 109% (inactive) | 83.7% (inactive) | 104% (inactive) | 9.99% (inactive) | 93.9% | 104% | -1.51% (inactive) | -3.87% (inactive)
O=C(C1CCCN(S(=O)(=O)c2cccc3nonc23)C1)N1CCC(Cc2ccccc2)CC1 (centres undefined) | 103% (inactive) | 34.9% (inactive) | 71.3% (inactive) | 16% (inactive) | 55.2% | 71.3% | -4.21% (inactive) | -7.17% (inactive)
COc1cccc(NC(=O)N2CCCC2C(=O)Nc2ccc3c(c2)OCO3)c1 (centres undefined) | 106% (inactive) | 114% (inactive) | 96.3% (inactive) | 16.1% (inactive) | 80.2% | 96.3% | -5.33% (inactive) | -4.55% (inactive)
Nc1nc(-c2ccc(Br)s2)c(Br)s1 | 100% (inactive) | 61.3% (inactive) | 94.3% (inactive) | 9.83% (inactive) | 84.5% | 94.3% | 2.6% (inactive) | -0.16% (inactive)
Cc1cccc(C)c1NC(=O)COC(=O)c1nonc1N | 79% (inactive) | 108% (inactive) | 98.9% (inactive) | 4.63% (inactive) | 94.3% | 98.9% | -4.13% (inactive) | -7.09% (inactive)
CC1CCc2c(sc3c2C2=NS(=O)(=O)CCN2C=N3)C1 (centres undefined) | 88.5% (inactive) | 107% (inactive) | 80.6% (inactive) | -7.62% (inactive) | 88.2% | 80.6% | -9.73% (inactive) | 3.81% (inactive)
Cc1cc(C(F)(F)F)nc(NCc2cccnc2)n1 | 97% (inactive) | 96.4% (inactive) | 92.5% (inactive) | 9.55% (inactive) | 82.9% | 92.5% | -1.04% (inactive) | -1.97% (inactive)
CCOC(=O)N1CCN(C(=O)CN(Cc2ccccc2)S(=O)(=O)c2ccc(OC)c(C)c2)CC1 | 106% (inactive) | 102% (inactive) | 94.7% (inactive) | -7.75% (inactive) | 102% | 94.7% | -0.13% (inactive) | -3.45% (inactive)
